Runt-SMMHC FRET: Runt domain-CBFb-SMMHC interaction inhibition; 220,000 tested, 0.74% active; Q01196+Q13951; inhibition, % at 20 µM; AID 1434; Cerulean-Runt/Venus-CBFb-SMMHC FRET ratio 530/480, 1 h;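 active = mean inhibition across duplicate retests at 20 µM reaching about 50%, limit read from the data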;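 note: 0% = DMSO wells and 100% = wells with excess untagged CBFb-SMMHC; inhibitors lower the FRET ratio by blocking Runt binding to CBFb-SMMHC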
MEX-5 binding: C. elegans MEX-5 TCR-2 RNA binding activity; Q9XUB2; activity score (negative = inhibition of binding), % at 10 µM; 300,000 tested, 0.38% active; AID 1832; MEX-5/FITC-TCR2 RNA binding, fluorescence polarization; hits give low values;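 active = inhibition past about -25% in most replicates, and total fluorescence under double the plate's negative control median, limit read from the data; inconclusive = replicates evenly split on the limit, or fluorescence at least double controls; inactive = too little inhibition in most replicates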;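 note: 0% = DMSO and -100% = 5 µM competing unlabeled TCR2 RNA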
EBV gp42 block: EBV gp42 inhibition; Q1HVG2; Fluorescence polarization binding assay, mP read-out; inhibition, % (tested at 21.74 µM); 220,000 tested, 0.42% active; AID 1085; in the data active = inhibition above about 50%
RanGTP-Imp inh: inhibitors of RanGTP-importin-beta interaction, primary screen, biochemical, FRET, CFP-Ran, YFP-importin-beta, homogeneous | 300,000 tested, 1.1% active | AID 2216 | cell-free CFP-Ran/YFP-importin-beta FRET ratio | inhibition, % (test concentration not listed);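 active = more than half of the replicate wells show a fall in the fluorescence ratio signal beyond about 16%, limit read from the data, passing the limit was not always enough; inconclusive = exactly half of the replicate wells pass the set limit; inactive = fewer than half of replicates pass the limit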;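 note: 0% = DMSO wells and 100% = Ran loaded with GDP instead of GTP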
Runt-CBFb FRET: Runt domain-CBFb interaction inhibition; 220,000 tested, 0.46% active; AID 1496; inhibition, % at 20 µM; Cerulean-Runt/Venus-CBFb FRET ratio 530/480, 1 h;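 active = inhibition over about 50% at 20 µM in the single-dose screen, limit read from the data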;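 note: 0% = DMSO wells and 100% = excess unlabeled CBFb competitor control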
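Schedule: protein complex preformed 1 h, compound exposure 1 h, room temperature, dark; test system: Cerulean-labeled Runt domain protein; amount: 100 nM per protein; buffer or medium: Tris 50 mM pH 7.5, KCl, K2SO4, 0.01% BSA; read-out: loss of energy transfer signal; detection: FRET fluorescence; controls: 5 µM unlabeled CBFb as full-inhibition high control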
LANA-H2A inh: blocks KSHV LANA binding to histone H2A/H2B. Q9QR71. cell-free LANA-H2A/H2B peptide, fluorescence polarization. inhibition, % (no concentration beside the values). 320,000 tested, 0.6% active. AID 2629; in the data active = inhibition mostly above about 10%, no sharp cut-off; inactive = mostly below about 6.7%
An asterisk follows results filed as active. A selection: hits, their analogues and other compounds. The true share with any hit is near 2.4%.

Results for Cc1ccc(NC(=O)CN2C(=O)S/C(=C/c3ccc(-c4cccc(C(=O)O)c4)o3)C2=O)cc1 ?
Runt-SMMHC FRET: -1; EBV gp42 block: 17; Runt-CBFb FRET: -28

How did O=C(c1cc2c(=O)n3ccccc3nc2s1)N1CCc2ccccc2C1 do in these assays?
Runt-SMMHC FRET: 81*; MEX-5 binding: 0; EBV gp42 block: 1; RanGTP-Imp inh: -1; Runt-CBFb FRET: 19

Results for CCOC(=O)c1ccc(-c2ccc(/C=N/NC(=O)c3cncc(Br)c3)o2)cc1 ?
Runt-SMMHC FRET: -54; MEX-5 binding: 0; EBV gp42 block: -44; RanGTP-Imp inh: -4; Runt-CBFb FRET: -6; LANA-H2A inh: 1

Results for O=C(CSc1ccsc1[N+](=O)[O-])Nc1cc(F)ccc1F ?
Runt-SMMHC FRET: -2; MEX-5 binding: -2; EBV gp42 block: 91*; RanGTP-Imp inh: -4; Runt-CBFb FRET: 4

What do the screens show for `O=C1CCC(C(=O)N2CCSCC2)CN1Cc1cccc(C(F)(F)F)c1` (stereo not drawn)?
MEX-5 binding: -2; RanGTP-Imp inh: 5; LANA-H2A inh: 3

What do the screens show for `CCOCCCn1c(=N)c(C(N)=S)cc2c(=O)n3cccc(C)c3nc21`?
MEX-5 binding: -2; EBV gp42 block: -19; RanGTP-Imp inh: 173*; Runt-CBFb FRET: 18; LANA-H2A inh: 2

What do the screens show for `COC(=O)[C@]1(C)N[C@H](CN(C)C(=O)Nc2ccc(Cl)cc2)[C@@H]2C(=O)N(Cc3ccccc3)C(=O)[C@@H]21`?
LANA-H2A inh: active

Results for COc1ccc(S(=O)(=O)N2CCOCC2)cc1NC(=O)Cc1ccc(Cl)c(Cl)c1 ?
Runt-SMMHC FRET: -1; MEX-5 binding: -2; EBV gp42 block: -8; RanGTP-Imp inh: 7; Runt-CBFb FRET: -6; LANA-H2A inh: -2

Results for Cc1c(N=Cc2ccco2)c(=O)n(-c2ccccc2)n1C ?
Runt-SMMHC FRET: -5; MEX-5 binding: 1; EBV gp42 block: -17; RanGTP-Imp inh: 1; Runt-CBFb FRET: -1; LANA-H2A inh: 3

What do the screens show for `CCC1CCC(c2nnc(-c3ccc(Br)cc3)o2)CC1` (stereo not drawn)?
Runt-SMMHC FRET: -1; MEX-5 binding: -2; EBV gp42 block: 6; RanGTP-Imp inh: 0; Runt-CBFb FRET: -2; LANA-H2A inh: 0

What do the screens show for `O=C(NCCC1=CCCCC1)C1CCC(=O)N(Cc2cccc(C(F)(F)F)c2)C1` (stereo not drawn)?
MEX-5 binding: -1; RanGTP-Imp inh: 0; LANA-H2A inh: -1

What do the screens show for `COC(=O)/C=C1\C(=O)N(c2nc3ccccc3s2)C(=S)N1c1ccc(F)cc1`?
Runt-SMMHC FRET: -29; MEX-5 binding: -30*; EBV gp42 block: -25; RanGTP-Imp inh: 5; Runt-CBFb FRET: -8; LANA-H2A inh: -4

Screening results deposited in PubChem by several laboratories.
